We go through 70 compounds from ChEMBL document CHEMBL4513216, “Probing the Open Global Health Chemical Diversity Library for Multistage-Active Starting Points for Next-Generation Antimalarials” (ACS Infect Dis, 2020).

The data set is described as follows: Toxicity liver stage against HepG2, at 10uM. The settings on record: human, HepG2-A16-CD81EGFP cells; read-out: INHIBITION
The data set is classed as cell-based. Details: test concentration 10 uM, cell line HepG2-A16-CD81EGFP. Put shortly:
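Uninfected HepG2-A16-CD81EGFP cells, 3 × 10^3 per well, 1536-well, plated on prespotted compound at 10 μM final, parasite-free screening media added to match infected plates; puromycin 10 μM positive, DMSO 0.5% negative; run in parallel with 48 h PbLuc assay at 37 °C, 5% CO2; viability by CellTiter-Glo luminescence, normalized to controls.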
Regarding `Cc1ccncc1NC(=O)C1CSc2ncc(C)c(=O)n2C1` (stereo not given), the cytotoxicity at 10 µM was -6.53%.
Under `CCNC(=O)N1CCC2(CC1)CCn1c(C3CC3)cnc12` stands 1.89%.
Under `Cn1cccc1C(=O)N1CC[C@H]2[C@@H]1CCC(=O)N2c1ccccc1` stands -6.53%; under `Cn1ncc2c1C(COCC1CC1)CN(Cc1cccnc1)C2` (stereo not given), 11.4%.
Under `CCOC(=O)Cn1ccc(NC(=O)Cc2ccccc2F)n1` stands 3.33%.
In the case of `Cc1nc(NCc2nonc2C)cc(C(C)Cn2nc(C)c(C)c2C)n1` (stereo not given), the cytotoxicity at 10 µM is 7.03%.
Consider `CCn1cc(CN2CCN(CC(O)c3cc(C)ccc3C)CC2)c(C)n1` (stereo not given), for which the cytotoxicity at 10 µM was 3.41%.
Under `Cc1nccc(C2CN(Cc3cc[nH]n3)CCO2)n1` (stereo not given) stands -6.92%; under `Cc1ccc(S(=O)(=O)Nc2ccc(N3CCSCC3)c(C(=O)O)c2)s1`, 3.54%; under `Cc1ccccc1-n1nccc1NC(=O)CCOC(C)C`, 0%.
Under `Cc1ncc(S(=O)(=O)Nc2ccnn2C2CCCCC2)[nH]1` stands -6.82%.
Take `O=C(CSCc1ccccn1)NCC1CCN(C2CC2)C1` (stereo not given): the cytotoxicity at 10 µM was -14.8%.
Under `NC(=O)CCN(CC(=O)NCc1ccccn1)c1ccc(F)cc1` stands 7.98%; under `Cc1cnc(C(=O)N2CCOCC2c2ccccc2)cn1` (stereo not given), -8.31%.
Under `CCCN1CCC(N(C)CCC(=O)Nc2ccccc2SC)CC1` stands 15.5%.
Under `OC(CNCCn1cccn1)COc1ccc2ccccc2c1` (stereo not given) stands -26.4%.
On to `Cc1noc(Cl)c1CC(=O)NCC(C)(O)c1ccc(F)cc1F` (stereo not given), for which the cytotoxicity at 10 µM is -0.837%.
Under `Cc1nn(CCC#N)c(C)c1CCC(=O)N(C(C)C)C1CC1` stands -2.72%.
Under `COCCCn1ccc(NC(=O)NCCCn2ccnc2)n1` stands -3.04%; under `Cc1ccc(CNC(=O)c2c[nH]nc2NC(=O)COCC2CC2)cc1`, 3.58%; under `COc1cccc(SCC(=O)N2CCC(N3CCCC3=O)CC2)c1`, -9.41%.
Under `CS(=O)(=O)c1nnc(NC(=O)CCc2cc(F)ccc2F)[nH]1` stands -16.6%.
In the case of `Cc1cc(=O)c(C(=O)N2CCN(C)c3ccccc3C2)c[nH]1`, the cytotoxicity at 10 µM worked out at 3.53%.
For `CCC(C)(N)c1nc(=O)c(C)c(C)[nH]1` (stereo not given), the cytotoxicity at 10 µM was -1.82%.
Under `Cc1ccc2c(c1)OCCCC2NCc1nccn1CC(C)C` (stereo not given) stands -0.77%; under `NS(=O)(=O)CC1CCCN(C(=O)CCCC2CCCC2)C1` (stereo not given), 15.8%.
Under `CSCCC(NC(=O)c1ccc2ccccc2n1)C(=O)NC1CC1` (stereo not given) stands -7.03%.
Under `Cc1ccc(CNCC2CCCn3ccnc32)s1` (stereo not given) stands -15.1%; under `COCCN1C(=O)CC[C@@H]2[C@@H]1CCN2S(=O)(=O)C1CC1`, -98.4%.
Turning to `O=C(c1ccncn1)N1CCC[C@]2(C[C@@H](OCc3ccccn3)CO2)C1`, the cytotoxicity at 10 µM was -72.9%.
Regarding `O=C(c1cscn1)N1CC[C@H]2C[C@@H](c3ccncn3)O[C@@H]2C1`, the cytotoxicity at 10 µM is -76.6%.
Under `O=C(c1ccnnc1)N1C[C@H]2CCC[C@@]2(COCC2CCOCC2)C1` stands -3.04%; under `CC(=O)c1ccc(N2CCCC(CO)(CCc3ccccc3)C2)nc1` (stereo not given), 1.2%; under `COc1ccc(-n2cccn2)c(CN2CCC3(CCCN(C)C3=O)C2)c1` (stereo not given), 10.2%.
Under `OC[C@@H]1CCCN1c1ccc(-c2nc(CCc3ccccc3)no2)cn1` stands -0.134%; under `Cc1cc(NCCc2nc(C)c[nH]2)nc(-c2ccccc2O)n1`, 1.5%.
Under `Cc1nccc(N[C@H]2CN(C(=O)CN3CCOCC3)C[C@@H]2C(C)C)n1` stands -7.92%.
As for `CCN(CC)CCCNc1nccc(-c2cn(C)nc2C)n1`, the cytotoxicity at 10 µM is -2.92%.
With `O=C(CCCn1cncn1)N1CCCC1c1nc(-c2ccccc2)no1` (stereo not given), the cytotoxicity at 10 µM came to 0.997%.
Under `COc1cccn(CC(=O)N(C)CCSC)c1=O` stands 5.03%.
Under `N[C@@H](Cc1c[nH]cn1)C(=O)N1CCC(Oc2ccc(Cl)cc2)CC1` stands -2.13%.
As for `O=C(CCN1CCCO1)N1CC[C@@H](CNC(=O)N2CCCC2)[C@H](O)C1`, the cytotoxicity at 10 µM worked out at 0.275%.
Under `CN(Cc1nc(Cc2cccc(C(F)(F)F)c2)no1)C1CCCCC1` stands 1.99%.
Under `Cc1ccc(Cl)c(NC(=O)c2cccc(CN3CC[C@H](O)C3)c2)c1` stands -11.9%.
Under `OCC(O)CN(CCN1CCOCC1)Cc1ccco1` (stereo not given) stands -4.7%.
As for `Cc1ccc2nccc(C(=O)N3CCOC(CCN(C)C)C3)c2c1` (stereo not given), the cytotoxicity at 10 µM stood at 10.8%.
For the compound `CNc1ccnc(N2CCCC(C(=O)c3ccccn3)C2)n1` (stereo not given), the cytotoxicity at 10 µM was -12.1%.
For the compound `CCCS(=O)(=O)N1CCC2(CC1)CC(=O)N(CCCc1ccccc1)C2`, the cytotoxicity at 10 µM amounted to 8.35%.
Under `O=C1NCC(c2ccc(F)cc2)Cc2[nH]c(CCN3CCCC3)nc21` (stereo not given) stands -0.65%; under `COc1ccc(F)cc1C(=O)C1CCCN(Cc2ccc(C)s2)C1` (stereo not given), -1.84%; under `CCN1CC(C(=O)NCCn2cccc2)CC1=O` (stereo not given), -4.72%.
Consider `CN(Cc1nccn1C)C1CCCN(CCCc2ccccc2)C1` (stereo not given), for which the cytotoxicity at 10 µM was found to be 1.17%.
Under `c1ccc(C(CC2CN(Cc3ncc[nH]3)CCO2)c2ccccc2)cc1` (stereo not given) stands -0.73%; under `c1ccc2c(c1)CC(n1ccnc1-c1cc3n(n1)CCNC3)CO2` (stereo not given), 4.58%.
Consider `CCc1[nH]c2ccc(CNC(=O)Cc3c(C)nc(N)nc3C)cc2c1C`, for which the cytotoxicity at 10 µM was found to be 2.02%.
Under `CCCc1c(C(=O)NC2CCCC2)nnn1-c1ccc(OC)cc1` stands 5.65%.
Turning to `Cc1ccc(-c2noc(CN3CCOC(Cn4cncn4)C3)n2)cc1` (stereo not given), the cytotoxicity at 10 µM is -4.15%.
Under `CC(C)Cc1cc(C(=O)N2CCCC(n3cncn3)C2)[nH]n1` (stereo not given) stands -3.9%; under `Cc1cc(C(=O)N2CC[C@]3(C[C@@H](OCc4ccccn4)CO3)C2)c(C)o1`, -78.7%; under `c1cnc(N2CCO[C@H]3[C@H](OCCN4CCCC4)CC[C@@H]32)nc1`, -11.8%.
Under `Cc1cc(C(=O)N2CCc3ncc(CN4CCCC4)n3CC2)no1` stands -108%; under `Cc1cc(CN2C[C@@H]3COC[C@]3(CNS(C)(=O)=O)C2)no1`, -71.2%.
Under `O=C([C@H]1C[C@H]2OCC[C@H]2N(CCc2ccccc2)C1)N1CCCO1` stands -72.8%; under `Cc1ncsc1CN1Cc2cn(C)nc2C(COCC2CC2)C1` (stereo not given), -67.3%.
For the compound `Cc1occc1C(=O)N1CCOCC2(CCN(C3CCOCC3)C2)C1` (stereo not given), the cytotoxicity at 10 µM amounted to 1.47%.
Under `c1cnc(N2CCCC3(CCN(CC4CC4)C3)C2)nc1` (stereo not given) stands -76.9%.
On to `COCCN1CCC2(CC1)CC(Nc1ccc(C)nn1)CO2` (stereo not given), for which the cytotoxicity at 10 µM is -0.818%.
As to `Fc1cnc(N2CCCC3(CCN(Cc4ccsc4)C3)C2)nc1` (stereo not given), the cytotoxicity at 10 µM was -2.83%.
Under `CCN1CCC2(CC1)CC(NCc1ccncc1)c1ccccc1O2` (stereo not given) stands 0.254%.
Under `O=C(CN1C[C@@H]2CC[C@H]1CN(Cc1ccccn1)C2)Nc1ccccc1` stands -5.92%.
